The source made the active and inactive calls. The calls are words filed in the database; no cut-off is given here.
Assays:
[1] = target: T1, Ectonucleoside triphosphate diphosphohydrolase 3 (Homo sapiens) (UniProt O75355); assay: Inhibition of human NTPDase3 assessed as amount of inorganic phosphate released using ATP as the substrate preincubated at 100 uM for 3 mins before substrate addition after 15 mins by malachite green reagent method
T1 sequence (whole entry): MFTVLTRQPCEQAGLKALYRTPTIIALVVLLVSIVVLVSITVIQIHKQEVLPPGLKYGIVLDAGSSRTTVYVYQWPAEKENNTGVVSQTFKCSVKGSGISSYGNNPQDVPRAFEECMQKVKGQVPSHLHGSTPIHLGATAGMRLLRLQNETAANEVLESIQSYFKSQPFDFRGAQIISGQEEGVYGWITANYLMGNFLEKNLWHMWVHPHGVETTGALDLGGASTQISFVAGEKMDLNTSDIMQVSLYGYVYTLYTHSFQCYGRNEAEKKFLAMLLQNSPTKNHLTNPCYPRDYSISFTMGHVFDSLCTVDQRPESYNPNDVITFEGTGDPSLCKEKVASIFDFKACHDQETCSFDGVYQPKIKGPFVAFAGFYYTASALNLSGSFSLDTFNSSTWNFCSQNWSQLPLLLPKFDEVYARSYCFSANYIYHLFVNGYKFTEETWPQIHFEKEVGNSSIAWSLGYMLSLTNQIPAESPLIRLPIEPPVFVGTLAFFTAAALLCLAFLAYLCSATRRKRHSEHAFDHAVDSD
How it was run: (§1)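 Crude extracts of COS-7 cells transiently transfected with human NTPDase1, -2, -3 or -8, preincubated 3 min at 37 °C in Tris-Ringer medium pH 7.4 with analogue (final 100 μM). Started with 100 μM ATP, stopped after 15 min with malachite green; released Pi read at 630 nm. ATP alone set as 100%. Mean ± SD of 3−6 experiments in triplicate.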

[2] = target: T2, Ectonucleoside triphosphate diphosphohydrolase 8 (Homo sapiens) (UniProt Q5MY95); assay: Inhibition of human NTPDase8 assessed as amount of inorganic phosphate released using ATP as the substrate preincubated at 100 uM for 3 mins before substrate addition after 15 mins by malachite green reagent method; how it was run: as §1
T2 sequence (whole entry): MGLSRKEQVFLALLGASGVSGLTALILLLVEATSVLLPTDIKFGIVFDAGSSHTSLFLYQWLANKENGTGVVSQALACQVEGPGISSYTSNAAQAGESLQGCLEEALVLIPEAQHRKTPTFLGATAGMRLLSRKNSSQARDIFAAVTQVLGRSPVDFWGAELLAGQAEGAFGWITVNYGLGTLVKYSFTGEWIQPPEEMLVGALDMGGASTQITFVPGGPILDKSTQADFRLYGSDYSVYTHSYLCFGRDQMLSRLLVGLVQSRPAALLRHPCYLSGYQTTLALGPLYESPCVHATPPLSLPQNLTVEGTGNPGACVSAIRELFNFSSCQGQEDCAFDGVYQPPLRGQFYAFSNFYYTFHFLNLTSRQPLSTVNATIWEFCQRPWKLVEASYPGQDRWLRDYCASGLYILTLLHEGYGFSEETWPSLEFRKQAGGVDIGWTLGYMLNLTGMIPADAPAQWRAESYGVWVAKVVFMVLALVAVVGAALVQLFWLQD

[3] = target: T3, Ectonucleotide pyrophosphatase/phosphodiesterase family member 3 (Homo sapiens) (UniProt O14638); assay: Inhibition of NPP3 in human HTB-85 cells assessed as production of p-nitrophenol using pnp-TMP at 100 uM measured after 20 mins by spectrophotometry; format: cell-based
T3 sequence (whole entry): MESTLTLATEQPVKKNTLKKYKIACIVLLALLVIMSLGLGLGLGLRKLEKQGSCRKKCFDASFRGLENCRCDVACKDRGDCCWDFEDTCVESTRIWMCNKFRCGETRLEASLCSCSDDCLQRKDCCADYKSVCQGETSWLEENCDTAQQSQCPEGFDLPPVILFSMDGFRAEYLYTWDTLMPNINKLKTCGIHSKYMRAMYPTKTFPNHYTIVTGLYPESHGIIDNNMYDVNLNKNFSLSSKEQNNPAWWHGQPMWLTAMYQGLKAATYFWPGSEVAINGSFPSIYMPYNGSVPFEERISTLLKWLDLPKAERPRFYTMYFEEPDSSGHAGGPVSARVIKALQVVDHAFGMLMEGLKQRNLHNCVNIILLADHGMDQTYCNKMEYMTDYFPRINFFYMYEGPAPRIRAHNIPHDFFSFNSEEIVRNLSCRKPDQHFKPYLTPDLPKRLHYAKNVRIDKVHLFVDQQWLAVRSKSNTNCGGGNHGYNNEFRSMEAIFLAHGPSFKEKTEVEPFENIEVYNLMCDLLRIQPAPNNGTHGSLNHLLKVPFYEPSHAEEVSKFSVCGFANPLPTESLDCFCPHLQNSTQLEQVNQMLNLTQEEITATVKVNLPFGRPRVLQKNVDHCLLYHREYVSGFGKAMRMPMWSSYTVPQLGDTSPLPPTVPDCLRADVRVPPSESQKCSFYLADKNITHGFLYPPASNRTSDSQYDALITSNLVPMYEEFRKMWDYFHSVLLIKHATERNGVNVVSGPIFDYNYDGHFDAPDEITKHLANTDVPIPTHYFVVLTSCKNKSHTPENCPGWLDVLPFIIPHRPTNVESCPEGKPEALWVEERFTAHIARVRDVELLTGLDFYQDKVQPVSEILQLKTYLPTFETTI
How it was run: (§2)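 Intact osteocarcinoma HTB85 (SaOS-2) cells in 24-well plates, 0.5 mL incubation mixture, analogue and pnp-TMP each at 100 μM. After 20 min an aliquot was read for p-nitrophenol at 410 nm. Substrate alone set as 100%. Mean ± SD of three experiments in triplicate.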

[4] = target: T4, Ectonucleotide pyrophosphatase/phosphodiesterase family member 1 (Homo sapiens) (UniProt P22413); assay: Inhibition of human NPP1 expressed in COS7 cells assessed as production of p-nitrophenol using pnp-TMP as the substrate preincubated at 100 uM for 3 mins before substrate addition measured after 15 mins […]; format: cell-based; details: COS-7
T4 sequence (whole entry): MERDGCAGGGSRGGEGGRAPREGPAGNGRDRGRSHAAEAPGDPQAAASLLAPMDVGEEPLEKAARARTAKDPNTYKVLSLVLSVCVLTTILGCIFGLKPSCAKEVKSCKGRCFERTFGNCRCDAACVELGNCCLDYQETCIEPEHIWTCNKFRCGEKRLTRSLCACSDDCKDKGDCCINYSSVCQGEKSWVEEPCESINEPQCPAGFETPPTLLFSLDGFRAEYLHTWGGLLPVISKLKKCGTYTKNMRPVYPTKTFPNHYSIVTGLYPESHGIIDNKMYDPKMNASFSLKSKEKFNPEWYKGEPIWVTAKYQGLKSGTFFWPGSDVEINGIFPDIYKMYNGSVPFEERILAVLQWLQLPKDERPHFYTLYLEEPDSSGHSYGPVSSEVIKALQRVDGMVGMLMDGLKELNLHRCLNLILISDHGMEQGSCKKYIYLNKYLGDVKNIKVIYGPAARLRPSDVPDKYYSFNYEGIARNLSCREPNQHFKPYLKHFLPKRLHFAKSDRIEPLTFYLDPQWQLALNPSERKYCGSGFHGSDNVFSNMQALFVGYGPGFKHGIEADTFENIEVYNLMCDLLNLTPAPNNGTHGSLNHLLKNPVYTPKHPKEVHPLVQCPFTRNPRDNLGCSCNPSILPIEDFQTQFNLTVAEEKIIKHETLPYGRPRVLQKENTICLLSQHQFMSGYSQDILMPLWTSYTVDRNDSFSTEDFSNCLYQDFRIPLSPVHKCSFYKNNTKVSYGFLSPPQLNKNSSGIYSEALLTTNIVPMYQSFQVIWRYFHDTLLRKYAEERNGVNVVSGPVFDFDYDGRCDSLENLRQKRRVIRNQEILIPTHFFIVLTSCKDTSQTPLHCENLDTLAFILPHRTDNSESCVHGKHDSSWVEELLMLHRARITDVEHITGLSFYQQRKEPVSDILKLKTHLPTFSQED
How it was run: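 Crude extracts of COS-7 cells transiently transfected with human NPP1 or NPP3, preincubated 3 min at 37 °C in 1 mM CaCl2, 140 mM NaCl, 5 mM KCl, 50 mM Tris pH 8.5 with analogue at 100 μM. Reaction started with 100 μM pnp-TMP; p-nitrophenol at 410 nm after 15 min. Activity without analogue set as 100%. Mean ± SD of 3−6 experiments in triplicate.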

[5] = target: T4, Ectonucleotide pyrophosphatase/phosphodiesterase family member 1 (Homo sapiens); assay: Inhibition of NPP1 in human HTB-85 cells assessed as production of p-nitrophenol using pnp-TMP at 100 uM measured after 20 mins by spectrophotometry; format: cell-based; how it was run: as §2
[6] = target: T5, Ectonucleoside triphosphate diphosphohydrolase 1 (Homo sapiens) (UniProt P49961); assay: Inhibition of human NTPDase1 assessed as amount of inorganic phosphate released using ATP as the substrate preincubated at 100 uM for 3 mins before substrate addition after 15 mins by malachite green reagent method; how it was run: as §1
T5 sequence (whole entry): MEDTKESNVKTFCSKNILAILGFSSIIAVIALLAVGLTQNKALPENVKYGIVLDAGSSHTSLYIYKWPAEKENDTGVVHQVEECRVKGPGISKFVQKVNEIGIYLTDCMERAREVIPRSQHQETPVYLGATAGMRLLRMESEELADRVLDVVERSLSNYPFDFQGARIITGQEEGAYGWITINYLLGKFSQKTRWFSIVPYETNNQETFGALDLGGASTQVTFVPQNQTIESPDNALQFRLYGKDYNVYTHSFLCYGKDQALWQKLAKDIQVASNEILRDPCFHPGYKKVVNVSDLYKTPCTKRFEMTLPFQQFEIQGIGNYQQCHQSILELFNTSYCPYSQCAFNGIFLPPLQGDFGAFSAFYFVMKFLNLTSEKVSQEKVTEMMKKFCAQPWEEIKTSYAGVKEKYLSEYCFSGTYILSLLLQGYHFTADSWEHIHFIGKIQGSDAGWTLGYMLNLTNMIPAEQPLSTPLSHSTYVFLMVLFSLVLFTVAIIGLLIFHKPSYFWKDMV

[7] = target: T4, Ectonucleotide pyrophosphatase/phosphodiesterase family member 1 (Homo sapiens); assay: Competitive inhibition of human NPP1 expressed in COS7 cells assessed as production of p-nitrophenol using pnp-TMP as the substrate preincubated at 25 to 100 uM for 3 mins before substrate addition measured after 15 mins by Dixon/Cornish Bowden method; format: cell-based; details: COS-7
How it was run: (§3)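 Crude protein extract from COS-7 cells transiently transfected with human NPP1 (sonicated, debris cleared at 300g), preincubated 3 min at 37 °C with inhibitor (0, 25, 50, 100 μM) in 1 mM CaCl2, 140 mM NaCl, 5 mM KCl, 50 mM Tris pH 8.5. pnp-TMP (25, 50, 100 μM) added; p-nitrophenol read at 410 nm after 15 min. Ki,app and inhibition type from Dixon and Cornish-Bowden plots, three independent experiments.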

[8] = target: T6, Ectonucleotide pyrophosphatase/phosphodiesterase family member 1 (Homo sapiens, UniProt P22413); assay: Mixed type inhibition of human NPP1 expressed in COS7 cells assessed as production of p-nitrophenol using pnp-TMP as the substrate preincubated for 3 mins before substrate addition measured after 15 mins by Dixon/Cornish Bowden method; format: cell-based, COS-7; details: read-out: Ki(app); how it was run: as §3
T6 sequence (P22413 whole entry): T4 sequence (whole entry)

[9] = target: T7, Ectonucleoside triphosphate diphosphohydrolase 2 (Homo sapiens) (UniProt Q9Y5L3); assay: Inhibition of human NTPDase2 assessed as amount of inorganic phosphate released using ATP as the substrate preincubated at 100 uM for 3 mins before substrate addition after 15 mins by malachite green reagent method; how it was run: as §1
T7 sequence (whole entry): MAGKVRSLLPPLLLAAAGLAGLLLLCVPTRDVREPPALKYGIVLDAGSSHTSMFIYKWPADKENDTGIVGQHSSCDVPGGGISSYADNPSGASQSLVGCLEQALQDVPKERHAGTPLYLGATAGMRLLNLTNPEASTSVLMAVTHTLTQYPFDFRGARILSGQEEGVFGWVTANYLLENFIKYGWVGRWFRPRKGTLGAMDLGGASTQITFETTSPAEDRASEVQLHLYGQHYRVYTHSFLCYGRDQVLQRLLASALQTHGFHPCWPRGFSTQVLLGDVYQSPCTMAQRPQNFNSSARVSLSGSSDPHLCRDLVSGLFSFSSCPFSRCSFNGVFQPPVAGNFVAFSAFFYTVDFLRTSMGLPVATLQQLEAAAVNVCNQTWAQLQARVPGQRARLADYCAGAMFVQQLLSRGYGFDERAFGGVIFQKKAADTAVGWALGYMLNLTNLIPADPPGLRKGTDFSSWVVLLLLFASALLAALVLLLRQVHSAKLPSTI

inhibition [1] [%] | inhibition [2] [%] | inhibition [3] [%] | inhibition [4] [%] | inhibition [5] [%] | inhibition [6] [%] | inhibition [7] | Ki [8] [µM] | inhibition [9] [%] | Structure (SMILES)
50 | 30 | 41 | 90 | 41 | – | – | – | – | B[P@](=O)(OC[C@H]1O[C@@H](n2cnc3c(N)nc(SC)nc32)[C@H](O)[C@@H]1O)OP(=O)(O)C(F)(F)P(=O)(O)O
50 | – | 90 | 90 | 90 | 50 | – | – | – | B[P@@](=O)(OC[C@H]1O[C@@H](n2cnc3c(N)nc(SC)nc32)[C@H](O)[C@@H]1O)OP(=O)(O)C(Cl)(Cl)P(=O)(O)O
– | – | 41 | 90 | 41 | – | Active | 37 | – | CSc1nc(N)c2ncn([C@@H]3O[C@H](COP(=O)(O)OP(=O)(O)C(F)(F)P(=O)(O)O)[C@@H](O)[C@H]3O)c2n1
– | – | 41 | 90 | 41 | – | Active | 28 | – | B[P@](=O)(OC[C@H]1O[C@@H](n2cnc3c(N)ncnc32)[C@H](O)[C@@H]1O)OP(=O)(O)C(Cl)(Cl)P(=O)(O)O

The next lines start with the molecule.

Structure (SMILES) | inhibition [1] [%] | inhibition [2] [%] | inhibition [3] [%] | inhibition [4] [%] | inhibition [5] [%] | inhibition [6] [%] | inhibition [7] | Ki [8] [µM] | inhibition [9] [%]
B[P@@](=O)(OC[C@H]1O[C@@H](n2cnc3c(N)nc(SC)nc32)[C@H](O)[C@@H]1O)OP(=O)(O)CP(=O)(O)O | < 18 | < 18 | – | 80 | – | < 18 | – | – | < 18
CSc1nc(N)c2ncn([C@@H]3O[C@H](COP(=O)(O)OP(=O)(O)CP(=O)(O)O)[C@@H](O)[C@H]3O)c2n1 | < 18 | < 18 | – | 66 | – | < 18 | – | – | < 18
B[P@](=O)(OC[C@H]1O[C@@H](n2cnc3c(N)nc(SC)nc32)[C@H](O)[C@@H]1O)OP(=O)(O)C(Cl)(Cl)P(=O)(O)O | – | – | 41 | 90 | 41 | – | – | – | –

From ChEMBL document CHEMBL3085721, “Nonhydrolyzable ATP analogues as selective inhibitors of human NPP1: a combined computational/experimental study” (J Med Chem, 2013)
